In ChEMBL document CHEMBL1124904, “7-Oxabicyclo[2.2.1]heptyl carboxylic acids as thromboxane A2 antagonists: aza omega-chain analogues” (J Med Chem, 1990):
Values belong to the compound of their own block, whether it stands above or below them.

Experiments:
[1] = species: Cavia porcellus; assay: Evaluated for its potency in Guinea pig trachea (GPT) spirals in the presence of increasing concentrations; assay type: functional
Outline: (§1)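 Guinea pig tracheal spirals contracted by U-46,619 in cumulative dose-response curves, repeated with increasing antagonist concentrations; Kb from analysis of the rightward shift.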

[2] = system: Cavia porcellus; assay: Evaluated for the percent inhibition of arachidonate-induced hypertension resulting in decreases in blood pressure at 60 min after dosing (0.1 mg/kg iv) in anesthetized guinea pig.; assay type: functional
Outline: (§2)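 Anesthetized guinea pig dosed iv with antagonist at 0.1 mg/kg (some at 1.0 mg/kg). Arachidonic acid 0.5 mg/kg iv given as challenge 3 or 60 min later. Airway resistance, dynamic compliance and blood pressure recorded; percent inhibition of each response.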

[3] = system: Cavia porcellus; assay: Evaluated for the percent inhibition of arachidonate-induced air-way resistance at 3 min after dosing (0.1 mg/kg iv) in anesthetized guinea pig.; assay type: functional; outline: as §2
[4] = system: Cavia porcellus; assay: Evaluated for the percent inhibition of arachidonate-induced air-way resistance at 60 min after dosing (0.1 mg/kg iv) in anesthetized guinea pig.; assay type: functional; outline: as §2
[5] = system: Cavia porcellus; assay: Evaluated for the percent inhibition of arachidonate-induced dynamic compliance at 60 min after dosing (0.1 mg/kg iv) in anesthetized guinea pig.; assay type: functional; outline: as §2
[6] = system: Cavia porcellus; assay: Evaluated for the percent inhibition of arachidonate-induced hypertension resulting in decreases in blood pressure at 3 min after dosing (0.1 mg/kg iv) in anesthetized guinea pig.; assay type: functional; outline: as §2
[7] = species: Homo sapiens; assay: Evaluated for ability to inhibit platelet aggregation of human platelet-rich plasma (PRP) induced by 11.9-epoxymethano-PGH2.; assay type: functional; conditions: read-out: I50
Outline: (§3)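 Human PRP aggregation induced by U-46,619 (11,9-epoxymethano-PGH2, stable PGH2/TxA2 mimic) at 5 or 10 μM; I50 reported. Values are single determinations unless otherwise noted.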

[8] = species: Homo sapiens; assay: Ability to inhibit platelet aggregation of human platelet-rich plasma (PRP) induced by 800 uM of AA-IPA (arachidonic acid); assay type: functional; conditions: read-out: I50
Outline: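 Human platelet-rich plasma; aggregation triggered by arachidonic acid at 800 μM. Test acids were also checked against ADP (20 μM)-induced aggregation. I50 taken as the concentration inhibiting aggregation.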

[9] = species: Rattus norvegicus; assay: Evaluated for its potency Rat aorta (RA) strips in the presence of increasing concentrations; assay type: functional
Outline: (§4)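 Rat aortic strips contracted by U-46,619 in cumulative dose-response curves, repeated with increasing antagonist concentrations; Kb from analysis of the rightward shift.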

[10] = target: T1, Thromboxane A2 receptor (Homo sapiens, UniProt P21731); assay: Binding affinity was determined from the inhibition of [3H]-SQ 29,548 binding to Thromboxane A2 receptor in human platelet membranes.; assay type: cell membranes
T1 sequence (P21731 whole entry): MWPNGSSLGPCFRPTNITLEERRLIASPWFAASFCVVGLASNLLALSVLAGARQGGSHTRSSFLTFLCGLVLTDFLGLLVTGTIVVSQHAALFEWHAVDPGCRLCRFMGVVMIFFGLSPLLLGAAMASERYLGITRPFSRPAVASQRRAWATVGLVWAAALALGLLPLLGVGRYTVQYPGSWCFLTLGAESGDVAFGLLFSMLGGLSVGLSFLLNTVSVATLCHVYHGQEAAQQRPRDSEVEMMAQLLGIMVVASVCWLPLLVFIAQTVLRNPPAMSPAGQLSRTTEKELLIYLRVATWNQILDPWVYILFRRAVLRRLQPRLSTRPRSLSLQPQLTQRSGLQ
Outline: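 Radioligand binding to human platelet membranes with [5,6-3H2]-SQ 29,548 as tracer; Kd derived from inhibition of specific binding.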

[11] = system: Cavia porcellus; assay: Evaluated for the percent inhibition of arachidonate-induced dynamic compliance at 3 min after dosing (0.1 mg/kg iv) in anesthetized guinea pig.; assay type: functional; outline: as §2
[12] = species: Cavia porcellus; assay: Evaluated for its potency in guinea pig trachea (GPT) spirals in the presence of increasing concentrations; assay type: functional; outline: as §1
[13] = species: Homo sapiens; assay: Evaluated for ability to inhibit platelet aggregation of human platelet-rich plasma (PRP) induced by 11.9-epoxymethano-PGH2; assay type: functional; conditions: read-out: I50; outline: as §3
[14] = species: Rattus norvegicus; assay: Evaluated for its potency in rat aorta (RA) strips in the presence of increasing concentrations; assay type: functional; outline: as §4

- IC50 ([7]; Homo sapiens, Plasma): 1100 nM
- IC50 ([8]; Homo sapiens, Plasma): 220 nM
- Kd [10]: 8.3 nM
SMILES: CCCCCCCCC(=O)NCC(=O)NCC1C2CCC(O2)C1C/C=C/CCCC(=O)O (stereo not drawn)
- Kb ([1]; Cavia porcellus, Trachea): 1.4 nM
- Inhibition [2]: 138%
- Inhibition [3]: 99%
- Inhibition [4]: 31%
- Inhibition [5]: 39%
- Inhibition [6]: 252%
- Kb ([9]; Rattus norvegicus, Aorta): 7.1 nM
- Inhibition [11]: 98%

- IC50 [8]: 900 nM
SMILES: CCCCCC(=O)NC(C)C(=O)NCC1C2CCC(O2)C1C/C=C/CCCC(=O)O (stereo in doubt; 49)

- IC50 [13]: 1950 nM
- IC50 ([8]; Homo sapiens, Plasma): 160 nM
- Kd [10]: 2.6 nM
SMILES: O=C(O)CCC/C=C/CC1C2CCC(O2)C1CNC(=O)CNC(=O)CCCCC1CCCCC1 (stereo not drawn)
- Kb [12]: 0.07 nM
- Kb [14]: 2.5 nM

- IC50 ([8]; Homo sapiens, Plasma): 5500 nM
SMILES: O=C(O)CCC/C=C/CC1C2CCC(O2)C1CNC(=O)C(=O)Nc1ccccc1 (stereo not drawn)

- IC50 ([8]; Homo sapiens, Plasma): 30000 nM
SMILES: CCCCCCCNC(=O)CNC(=O)C1C2CCC(O2)C1C/C=C/CCCC(=O)O (stereo not drawn)

- IC50 ([8]; Homo sapiens, Plasma): 125000 nM
SMILES: CCCCCCNC(=O)CC(=O)NC1C2CCC(O2)C1C/C=C/CCCC(=O)O (stereo not drawn)

- IC50 ([8]; Homo sapiens, Plasma): 1000 nM
SMILES: CCCCNC(=O)NCC(=O)NCC1C2CCC(O2)C1C/C=C/CCCC(=O)O (stereo not drawn)

- IC50 ([8]; Homo sapiens, Plasma): 6600 nM
SMILES: CCCCCCC(=O)NCC(=O)NCC1C2CCC(O2)C1C/C=C/CCCC(=O)O (single isomer, unassigned; (+))
- Kb ([1]; Cavia porcellus, Trachea): 174 nM
- Kb ([9]; Rattus norvegicus, Aorta): 326 nM

- IC50 ([8]; Homo sapiens, Plasma): 340000 nM
SMILES: CCCCCNCCC1C2CCC(O2)C1C/C=C/CCCC(=O)O (stereo not drawn)

- IC50 ([8]; Homo sapiens, Plasma): 15000 nM
SMILES: CCCCCCCCC(=O)NCC1C2CCC(O2)C1C/C=C/CCCC(=O)O (stereo not drawn)

- IC50 [13]: 110 nM
- IC50 ([8]; Homo sapiens, Plasma): 21 nM
- Kd [10]: 41.4 nM
SMILES: O=C(O)CCC/C=C/CC1C2CCC(O2)C1CNC(=O)CNC(=O)CSc1ccccc1 (stereo not drawn)
- Kb [12]: 2.4 nM
- Inhibition [2]: 235%
- Inhibition [3]: 98%
- Inhibition [4]: 53%
- Inhibition [5]: 42%
- Inhibition [6]: 287%
- Kb [14]: 1.8 nM
- Inhibition [11]: 92%

- IC50 ([8]; Homo sapiens, Plasma): 660 nM
SMILES: CCCCCCC(=O)OCC(=O)NCC1C2CCC(O2)C1C/C=C/CCCC(=O)O (stereo not drawn)

- IC50 ([8]; Homo sapiens, Plasma): 1100 nM
SMILES: CCCCOC(=O)NCC(=O)NCC1C2CCC(O2)C1C/C=C/CCCC(=O)O (stereo not drawn)

- IC50 ([8]; Homo sapiens, Plasma): 11000 nM
SMILES: O=C(O)CCC/C=C/CC1C2CCC(O2)C1NC(=O)CCCc1ccccc1 (stereo not drawn)

- IC50 ([8]; Homo sapiens, Plasma): 2600 nM
SMILES: O=C(O)CCC/C=C/CC1C2CCC(O2)C1CNC(=O)CNC(=O)c1ccccc1 (stereo not drawn)

- IC50 ([8]; Homo sapiens, Plasma): 520000 nM
SMILES: CCCCCC(=O)NC(C)(C)C(=O)NCC1C2CCC(O2)C1C/C=C/CCCC(=O)O (stereo not drawn)

- IC50 ([8]; Homo sapiens, Plasma): 120000 nM
SMILES: CCCCCCCNC1C2CCC(O2)C1C/C=C/CCCC(=O)O (stereo not drawn)

- IC50 ([8]; Homo sapiens, Plasma): 500 nM
SMILES: CCCCCNC(=O)CC(=O)NCC1C2CCC(O2)C1C/C=C/CCCC(=O)O (stereo not drawn)

- IC50 ([8]; Homo sapiens, Plasma): 1400 nM
SMILES: COc1ccc(SCC(=O)NCC2C3CCC(O3)C2C/C=C/CCCC(=O)O)cc1 (stereo not drawn)

- IC50 ([8]; Homo sapiens, Plasma): 14000 nM
SMILES: CCCCCNC(=O)CCNC(=O)C1C2CCC(O2)C1C/C=C/CCCC(=O)O (stereo not drawn)

- IC50 ([8]; Homo sapiens, Plasma): 26000 nM
SMILES: O=C(O)CCC/C=C/CC1C2CCC(O2)C1CNC(=O)NCc1ccccc1 (stereo not drawn)

- IC50 [8]: 53000 nM
SMILES: CCCCCC(=O)NC(C)C(=O)NCC1C2CCC(O2)C1C/C=C/CCCC(=O)O (stereo in doubt; 48)

- IC50 ([8]; Homo sapiens, Plasma): 5300 nM
SMILES: O=C(O)CCC/C=C/CC1C2CCC(O2)C1CNCC(=O)Nc1ccccc1 (stereo not drawn)

- IC50 [8]: 20 nM
SMILES: O=C(O)CCC/C=C/CC1C2CCC(O2)C1CNNC(=O)Nc1ccccc1 (single isomer, unassigned; (+))

- IC50 ([7]; Homo sapiens, Plasma): 9600 nM
- IC50 ([8]; Homo sapiens, Plasma): 970 nM
- Kd [10]: 26.4 nM
SMILES: CCCCCC/C(S)=N/C/C(S)=N/CC1C2CC[C@@H](O2)C1C/C=C/CCCC(=O)O (stereo partly drawn)

- IC50 ([8]; Homo sapiens, Plasma): 630 nM
SMILES: O=C(O)Cc1ccc(CCNS(=O)(=O)c2ccc(Cl)cc2)cc1 [DALTROBAN]

- IC50 [8]: 90 nM
SMILES: O=C(O)CCC/C=C/CC1C2CCC(O2)C1CNNC(=O)Nc1ccccc1 (racemic)
- Inhibition [2]: 59%
- Inhibition [3]: 97%
- Inhibition [4]: 42%
- Inhibition [5]: 56%
- Inhibition [6]: 151%
- Inhibition [11]: 96%

- IC50 ([8]; Homo sapiens, Plasma): 3000 nM
SMILES: CCCCCC(=O)N(C)CC(=O)NCC1C2CCC(O2)C1C/C=C/CCCC(=O)O (stereo not drawn)

- IC50 ([8]; Homo sapiens, Plasma): 184000 nM
SMILES: O=C(O)CCC/C=C/CC1C2CCC(O2)C1CCNC(=O)Nc1ccccc1 (stereo not drawn)

- IC50 ([8]; Homo sapiens, Plasma): 160000 nM
SMILES: CCCCCNC(=O)CCC(=O)NC1C2CCC(O2)C1C/C=C/CCCC(=O)O (stereo not drawn)

- IC50 [13]: 120 nM
- IC50 ([8]; Homo sapiens, Plasma): 45 nM
- Kd [10]: 1.1 nM
SMILES: O=C(O)CCC/C=C/CC1C2CCC(O2)C1CNC(=O)CNC(=O)CCCC1CCCCC1 (stereo not drawn)
- Kb [12]: 0.07 nM
- Inhibition [2]: 289%
- Inhibition [3]: 99%
- Inhibition [4]: 84%
- Inhibition [5]: 59%
- Inhibition [6]: 289%
- Kb [14]: 0.9 nM
- Inhibition [11]: 97%

- IC50 ([8]; Homo sapiens, Plasma): 12000 nM
SMILES: CCCCCCNCC1C2CCC(O2)C1C/C=C/CCCC(=O)O (stereo not drawn)

- IC50 ([8]; Homo sapiens, Plasma): 13500 nM
SMILES: COc1ccc(NCC(=O)NCC2C3CCC(O3)C2C/C=C/CCCC(=O)O)cc1 (stereo not drawn)

- IC50 [7]: 430 nM
- IC50 [8]: 220 nM
- Kd [10]: 17.5 nM
SMILES: CCCCCCCC(=O)NCC(=O)NCC1C2CCC(O2)C1C/C=C/CCCC(=O)O (stereo in doubt; 51)
- Kb [1]: 2 nM
- Inhibition [2]: 130%
- Inhibition [3]: 97%
- Inhibition [4]: 79%
- Inhibition [5]: 74%
- Kb [9]: 3.4 nM
- Inhibition [11]: 98%

- IC50 ([7]; Homo sapiens, Plasma): 230 nM
- IC50 ([8]; Homo sapiens, Plasma): 40 nM
- Kd [10]: 12.4 nM
SMILES: CCCCCC/C(S)=N/CC(=O)NCC1C2CCC(O2)C1C/C=C/CCCC(=O)O (stereo not drawn)
- Kb ([1]; Cavia porcellus, Trachea): 4.4 nM
- Inhibition [2]: 158%
- Inhibition [3]: 97%
- Inhibition [4]: 51%
- Inhibition [5]: 56%
- Inhibition [6]: 178%
- Kb ([9]; Rattus norvegicus, Aorta): 1.1 nM
- Inhibition [11]: 94%

- IC50 ([8]; Homo sapiens, Plasma): 200 nM
SMILES: O=C(O)CCC/C=C/CC1C2CCC(O2)C1CNNC(=O)Cc1ccccc1 (stereo not drawn)

- IC50 ([8]; Homo sapiens, Plasma): 3300 nM
SMILES: O=C(O)CCC/C=C/CC1C2CCC(O2)C1CNC(=O)CCc1ccccc1 (stereo not drawn)

- IC50 ([8]; Homo sapiens, Plasma): 14000 nM
SMILES: CCCCC(=O)NCCC(=O)NCC1C2CCC(O2)C1C/C=C/CCCC(=O)O (stereo not drawn)

- IC50 ([8]; Homo sapiens, Plasma): 65000 nM
SMILES: O=C(O)CCC/C=C/CC1C2CCC(O2)C1CNCCNc1ccccc1 (stereo not drawn)

- IC50 [13]: 150 nM
- IC50 ([8]; Homo sapiens, Plasma): 15 nM
- Kd [10]: 4.2 nM
SMILES: CC(C)(C)c1ccc(SCC(=O)NCC(=O)NCC2C3CCC(O3)C2C/C=C/CCCC(=O)O)cc1 (stereo not drawn)
- Kb [12]: 0.1 nM
- Inhibition [2]: 184%
- Inhibition [3]: 98%
- Inhibition [4]: 43%
- Inhibition [5]: 26%
- Inhibition [6]: 191%
- Kb [14]: 1.8 nM
- Inhibition [11]: 95%
